The text below walks through data of article PMC3760157 (Bioorganic & medicinal chemistry letters, 2013).

The structures appear in SMILES notation. Counter-ions that a name gives are not always drawn.

The nature of one series: In vitro cytotoxicity. It counts as cell-based. The settings on record: African green monkey, Vero cells (African green monkey kidney fibroblast). In outline:
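Vero (African green monkey kidney) cell growth assay. […] Test compounds went up to 25 μg/mL and the doxorubicin control up to 5 μg/mL. Values are means of three independent experiments.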

The next series relates to fungi. The settings on record: antifungal activity; cited from earlier work.
The conditions of series [1]: patients with leishmania; cited from earlier work.
The subject of another series is C. albicans ATCC 90028. Briefly: In vitro antifungal testing. The class given is cell-based, Candida albicans. The note with it: from MIC/MFC.
In series [2] the test system is C. albicans, Candida glabrata, Candida krusei, Aspergillus fumigatus, and C. neoformans. Briefly: In vitro antifungal testing, range over all tested pathogens. The class given is cell-based. The note with it: range over the five fungal pathogens. In outline: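 Broth microdilution. MIC is the lowest concentration with no detectable growth. For MFC, 5 μL from each clear well was moved to agar and incubated at 35°C: 48 h for Candida spp. and A. fumigatus, 72 h for C. neoformans. […] Values are means of three independent experiments (two for one analogue).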

In a further series the test system is C. albicans SC5314. Briefly: In vivo efficacy in mouse model of systemic candidiasis. The settings on record: 5 and 25 mg/kg.

In the case of `CCCCCCCCCCCCCCOP(=O)([O-])OCC[N+](C)(C)Cc1ccccc1` [Compound 3b], the 50% inhibitory concentration (IC50) in “In vitro cytotoxicity” is above 25 µg/mL.

In the case of `CCCCCCCCCCCCCCCCOP(=O)([O-])OCC[N+](C)(C)Cc1ccc(Br)cc1` [Compound 3g], the half-maximal inhibitory concentration (IC50) in “In vitro cytotoxicity” is above 25 µg/mL.

For `CCCCCCCCCCCCCCCCOP(=O)([O-])OCC[N+](C)(C)C/C=C/c1ccccc1` [Compound 3h], the IC50 in “In vitro cytotoxicity” is above 25 µg/mL.

In turn, `CCCCCCCCCCCCCCCCOP(=O)([O-])OCC[N+](C)(C)Cc1ccc(Cl)cc1` [Compound 3f] registered a 50% inhibitory concentration (IC50) in the series “In vitro cytotoxicity” above 25 µg/mL.

In the case of `C=CC[N+](C)(C)CCOP(=O)([O-])OCCCCCCCCCCCCCCCC` [Compound 3i], the concentration for half-maximal inhibition (IC50) in the series “In vitro cytotoxicity” is above 25 µg/mL.

With `CCCCCCCCCCCCCCCCCCOP(=O)([O-])OCC[N+](C)(C)Cc1ccccc1` [Compound 3c], in “In vitro cytotoxicity”, the 50% inhibitory concentration (IC50) is above 25 µg/mL.

For `COc1cccc2c1C(=O)c1c(O)c3c(c(O)c1C2=O)C[C@@](O)(C(=O)CO)C[C@@H]3O[C@H]1C[C@H](N)[C@H](O)[C@H](C)O1` [Doxorubicin, reference compound], the IC50 in “In vitro cytotoxicity” is above 5 µg/mL.

With `CCCCCCCC/C=C\CCCCCCCCCCCCOP(=O)([O-])OCC[N+](C)(C)C` [erucylphosphocholine], the “fold less potent than miltefosine” value with fungi was 8 fold.

The compound `CCCCCCCCCCCCCCCCOP(=O)([O-])OCC[N+](C)(C)C` [Miltefosine, hexadecylphosphocholine] gave an IC50 in “In vitro cytotoxicity” above 25 µg/mL. Also, in series [1], the “half-life, first elimination” value is listed as 7 days and the “half-life, terminal elimination” value is 31 days.

As for `CCCCCCCCCCCCCCCCOP(=O)([O-])OCC[N+](C)(C)Cc1ccc([N+](=O)[O-])cc1` [Compound 3d, N,N-dimethyl-N-(4-nitrobenzyl)-2-{[(hexadecyloxy)hydroxyphosphinyl]oxy}ethanaminium inner salt], the “fold less potent than amphotericin B” value in the series with C. albicans ATCC 90028 is on record as 2- to 3 fold. Besides, in series [2], the “MICs, range against all tested pathogens” value lay in the range of 2.5 to 5.0 µg/mL. Also, the IC50 in the series “In vitro cytotoxicity” was above 25 µg/mL.

`CCCCCCCCCCCCCCCCOP(=O)([O-])OCC[N+](C)(C)Cc1ccc(OC)cc1` [Compound 3e, N-(4-methoxybenzyl)-N,N-dimethyl-2-{[(hexadecyloxy)hydroxyphosphinyl]oxy}ethanaminium inner salt]: the “MICs, range against all tested pathogens” value in series [2] is 2.5 to 5.0 µg/mL. The compound further displayed an IC50 in the series “In vitro cytotoxicity” above 25 µg/mL.

As to `CCCCCCCCCCCCCCCCOP(=O)([O-])OCC[N+](C)(C)Cc1ccccc1` [Compound 3a, N-benzyl-N,N-dimethyl-2-{[(hexadecyloxy)hydroxyphosphinyl]oxy}ethanaminium inner salt], in the series with C. albicans ATCC 90028, the “fold less potent than amphotericin B” value is 2- to 3 fold. In series [2], the “MFCs, range against all tested pathogens” value is 2.5 to 15.0 µg/mL and the “MICs, range against all tested pathogens” value was 2.5 to 5.0 µg/mL. For the same compound, the IC50 in the series “In vitro cytotoxicity” was above 25 µg/mL. Also, the “Survival rate of mice vs PBS control, oral administration” value in the series with C. albicans SC5314 was “did not enhance the survival rate”.
